According to ChEMBL document CHEMBL1154178, “Puupehanol, a sesquiterpene-dihydroquinone derivative from the marine sponge Hyrtios sp” (Bioorg Med Chem Lett, 2009):
Values after ≈ are worked out from the molar mass of the structure shown. Active and inactive are the calls of the source. No cut-off for these calls is given here.

Assays:
Type in all cases: functional, organism-based
Nakaseomyces glabratus [1] = experiment: Antifungal activity against Candida glabrata ATCC 90030 after 48 hrs by two fold serial dilution technique at 20 ug/mL
How it was run: (§1)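 Top concentration in the dilution series was 20 µg/mL.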

Candida albicans [2] = experiment: Antifungal activity against Candida albicans ATCC 90028 after 48 hrs by two fold serial dilution technique at 20 ug/mL; how it was run: as §1
Pichia kudriavzevii [3] = experiment: Antifungal activity against Candida krusei ATCC 6258 after 48 hrs by two fold serial dilution technique at 20 ug/mL; how it was run: as §1
Cryptococcus neoformans [4] = experiment: Antifungal activity against Cryptococcus neoformans ATCC 90113 after 72 hrs by two fold serial dilution technique at 20 ug/mL; how it was run: as §1
Aspergillus fumigatus [5] = experiment: Antifungal activity against Aspergillus fumigatus ATCC 90906 after 48 hrs by two fold serial dilution technique at 20 ug/mL; how it was run: as §1
Cryptococcus neoformans [6] = experiment: Antifungal activity against Cryptococcus neoformans ATCC 90113 after 72 hrs by two fold serial dilution technique; conditions: ATCC 90113, 72 h; how it was run: as §1
Nakaseomyces glabratus [7] = experiment: Antifungal activity against Candida glabrata ATCC 90030 after 48 hrs by two fold serial dilution technique; conditions: ATCC 90030, 48 h; how it was run: as §1
Candida albicans [8] = experiment: Antifungal activity against Candida albicans ATCC 90028 after 48 hrs by two fold serial dilution technique; conditions: ATCC 90028, 48 h
Aspergillus fumigatus [9] = experiment: Antifungal activity against Aspergillus fumigatus ATCC 90906 after 48 hrs by two fold serial dilution technique
Pichia kudriavzevii [10] = experiment: Antifungal activity against Candida krusei ATCC 6258 after 48 hrs by two fold serial dilution technique; conditions: ATCC 6258, 48 h

Row | Structure (SMILES) | Activity (Nakaseomyces glabratus [1]) | Activity (Candida albicans [2]) | Activity (Pichia kudriavzevii [3]) | Activity (Aspergillus fumigatus [5]) | IC50 (Cryptococcus neoformans [6]) | MFC (Cryptococcus neoformans [6]) | MIC (Cryptococcus neoformans [6]) | IC50 (Nakaseomyces glabratus [7]) | MFC (Nakaseomyces glabratus [7]) | MIC (Nakaseomyces glabratus [7]) | IC50 (Candida albicans [8]) | IC50 (Aspergillus fumigatus [9]; ATCC 90906, 48 h) | IC50 (Pichia kudriavzevii [10]) | also measured
1 | CC1(C)CCC[C@]2(C)[C@H]3C=C4C(=CC(=O)[C@H](O)[C@@H]4O)O[C@@]3(C)CC[C@@H]12 | inactive | inactive | inactive | inactive |  |  |  |  |  |  |  |  |  | Activity (Cryptococcus neoformans [4]): inactive
2 | CC1(C)CCC[C@]2(C)[C@H]3C=C4C(=CC(=O)C(O)=C4Cl)O[C@@]3(C)CC[C@@H]12 [CHLOROPUUPEHENONE] | inactive | inactive | inactive | inactive | 5.73 µg/mL (≈ 15.8 µM) | 20 µg/mL (≈ 55.1 µM) | 10 µg/mL (≈ 27.6 µM) |  |  |  |  |  |  | 
3 | CC1(C)CCC[C@]2(C)[C@H]3C=C4C=C(O)C(=O)C=C4O[C@@]3(C)CC[C@@H]12 [PUUPEHENONE] |  |  |  |  | 0.38 µg/mL (≈ 1.16 µM) | 1.25 µg/mL (≈ 3.81 µM) | 0.63 µg/mL (≈ 1.92 µM) | 2.67 µg/mL (≈ 8.13 µM) | 10 µg/mL (≈ 30.4 µM) | 10 µg/mL (≈ 30.4 µM) | 3.02 µg/mL (≈ 9.19 µM) | 5.63 µg/mL (≈ 17.1 µM) | 1.49 µg/mL (≈ 4.54 µM) | MFC (Candida albicans [8]): 10 µg/mL (≈ 30.4 µM); MIC (Candida albicans [8]): 10 µg/mL (≈ 30.4 µM); MFC (Aspergillus fumigatus [9]): inactive; MIC (Aspergillus fumigatus [9]; ATCC 90906, 48 h): 10 µg/mL (≈ 30.4 µM); MFC (Pichia kudriavzevii [10]): 2.5 µg/mL (≈ 7.61 µM); MIC (Pichia kudriavzevii [10]): 2.5 µg/mL (≈ 7.61 µM)
4 | C[C@@H]1[C@H](O)[C@@H](C)/C=C/C=C/C=C/C=C/C=C/C=C/C=C/[C@H](O[C@@H]2O[C@H](C)[C@@H](O)[C@H](N)[C@@H]2O)C[C@@H]2O[C@](O)(C[C@@H](O)C[C@@H](O)[C@H](O)CC[C@@H](O)C[C@@H](O)CC(=O)O[C@H]1C)C[C@H](O)[C@H]2C(=O)O [AMPHOTERICIN B] |  |  |  |  | 0.34 µg/mL (≈ 0.368 µM) | 0.63 µg/mL (≈ 0.682 µM) | 0.63 µg/mL (≈ 0.682 µM) | 0.29 µg/mL (≈ 0.314 µM) | 0.63 µg/mL (≈ 0.682 µM) | 0.63 µg/mL (≈ 0.682 µM) | 0.26 µg/mL (≈ 0.281 µM) | 1.02 µg/mL (≈ 1.1 µM) | 0.699 µg/mL (≈ 0.756 µM) | MFC (Aspergillus fumigatus [9]; ATCC 90906, 48 h): 5 µg/mL (≈ 5.41 µM)
